BaF3 parental = parental Ba/F3 viability inhibition as JAK2V617F counter-screen; CellTiter-Glo ATP luminescence; inhibition, % at 5.6 µM; 220,000 compounds, 1.1% hits;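 active means inhibition above a per-campaign cutoff, the mean inhibition of all tested compounds plus 3 SD, cut at about 27% in these data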
b-catenin transl = modulators of beta-catenin nuclear translocation. HeLa beta-catenin nuclear translocation, immunofluorescence imaging. 190,000 compounds, 0.3% hits. nuclear translocation activity, % at 5 µM. AID 1665;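 active means nuclear translocation activity above 50% at 5 µM, with a well cell count of 50 or more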;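 further: per-cell ratio of nuclear to cytoplasmic median beta-catenin stain intensity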
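Signal – beta-catenin immunofluorescence imaging with DAPI · Test system – human HeLa cell line · Dosing – 5 µM primary single dose, 0.1% DMSO, 0.02–20 µM confirmation series · Measure – % activation, nuclear-to-cytoplasmic median beta-catenin signal ratio per cell · Incubation – 24 h compound exposure at 37°C, 5% CO2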
Ba/F3 V617F tox = loss of viability in JAK2V617F-driven Ba/F3 cells. Ba/F3 EpoR-JAK2V617F viability, ATP luminescence. inhibition, % at 5.6 µM. 220,000 compounds, 1.1% hits;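 active means inhibition above the campaign mean plus 3 SD over all tested compounds, cut at about 24% in these data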;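 further: cytokine-independent growth of Ba/F3 cells driven by EpoR plus mutant JAK2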
IEC-6 cytotox = counter-screen for KLF5 inhibitors: cytotoxicity in IEC-6 cells | IEC-6 cytotoxicity, luminescence viability | inhibition, % at 5 µM | 290,000 compounds, 0.78% hits | AID 1825; in the data active means inhibition above about 22%
APP transl inh = APP translation inhibition. SH-SY5Y APP 5'UTR-luciferase reporter, luminescence. inhibition, % at 2 µM. 190,000 compounds, 0.82% hits;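 active means inhibition above a set limit, derived from the sample mean plus 3 SD, cut at about 45% in these data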
MT stabilize HCS = microtubule stabilizers in HeLa cells; HeLa tubulin immunostaining HCS, 24 h; share of cells brighter than vehicle mean+2SD; % tubulin-high responders, % at 10 µM; 200,000 compounds, 0.83% hits; AID 2205;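 active means plate Z-score above 3 for both tubulin-high and condensed-nucleus cell shares, with cell loss under 80%, at 10 µM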;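 further: anti alpha tubulin signal scored within the nucleus-defined area of each cell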
Hits are given with their value. In the library only some 2.2% were active in any assay of this set; here they are far more common.

How did Cc1sc(-n2c(C)cc(/C=C3\SC(=S)NC3=O)c2C)c(C#N)c1C do in these assays?
BaF3 parental: inactive; b-catenin transl: 80; Ba/F3 V617F tox: inactive; IEC-6 cytotox: inactive; APP transl inh: inactive; MT stabilize HCS: inactive

Results for Cc1ccc(C(=O)COC(=O)CN2C(=O)C3C4CCC(C4)C3C2=O)cc1C (centres undefined) ?
IEC-6 cytotox: inactive

What do the screens show for `CCn1c(=O)c2sccc2n2c(CCCC(=O)NCc3cccnc3)nnc12`?
IEC-6 cytotox: inactive

What do the screens show for `Cc1cc(C(=O)CSc2nc(N)cc(=O)[nH]2)c(C)n1-c1ccc(OC(F)F)cc1`?
BaF3 parental: 52; b-catenin transl: inactive; Ba/F3 V617F tox: 40; IEC-6 cytotox: inactive; APP transl inh: inactive; MT stabilize HCS: inactive

Results for O=C(NCCCc1ccccc1)c1cc(COc2ccc(F)cc2Cl)on1 ?
IEC-6 cytotox: inactive

How did CCC(C)OC(=O)C[N+](C)(C)CCOC1CC2CCC1(C)C2(C)C (centres undefined) do in these assays?
BaF3 parental: 74; b-catenin transl: inactive; Ba/F3 V617F tox: 82; IEC-6 cytotox: inactive; APP transl inh: inactive; MT stabilize HCS: inactive

What do the screens show for `O=C(C1CCC(=O)N(C2CCCC2)C1)N1CCC(Oc2ccccc2Cl)CC1` (centres undefined)?
IEC-6 cytotox: inactive

Results for COc1cc(/C=C/C(=O)OC2CC3CCC2(C)C3(C)C)ccc1O (centres undefined) ?
b-catenin transl: inactive

Results for CCN(CC)c1ccc(C(=O)n2cnc3ccccc32)cc1 ?
BaF3 parental: inactive; b-catenin transl: inactive; Ba/F3 V617F tox: inactive; IEC-6 cytotox: inactive; APP transl inh: inactive; MT stabilize HCS: 22.2

What do the screens show for `Cc1ccc(OCC(=O)Nc2cccnc2Cl)cc1C`?
IEC-6 cytotox: inactive

How did Fc1ccc(/C=C2\CCCC3=C2Nc2ncnn2C3c2ccc(F)cc2)cc1 (centres undefined) do in these assays?
BaF3 parental: inactive; b-catenin transl: inactive; Ba/F3 V617F tox: inactive; IEC-6 cytotox: inactive; APP transl inh: 56; MT stabilize HCS: inactive

Results for O=C(CCN1C(=O)COc2ccccc21)N1CCN(c2ccccc2)CC1 ?
BaF3 parental: inactive; b-catenin transl: inactive; Ba/F3 V617F tox: inactive; IEC-6 cytotox: inactive; APP transl inh: inactive; MT stabilize HCS: inactive

How did O=C(/C=C/c1cccs1)NC(=S)NNC(=O)c1ccccc1O do in these assays?
BaF3 parental: 54; b-catenin transl: inactive; Ba/F3 V617F tox: 94; IEC-6 cytotox: inactive; APP transl inh: inactive; MT stabilize HCS: inactive

What do the screens show for `Cc1ccc2c(c1)C(=O)C(=O)N2CCOc1ccccc1`?
BaF3 parental: 87; b-catenin transl: inactive; Ba/F3 V617F tox: 92; IEC-6 cytotox: 91; APP transl inh: 79; MT stabilize HCS: inactive

What do the screens show for `O=C(CCCn1c(=S)[nH]c2cc3c(cc2c1=O)OCO3)N1CCN(c2ncccn2)CC1`?
BaF3 parental: 56.7; b-catenin transl: inactive; Ba/F3 V617F tox: 63.6; IEC-6 cytotox: inactive; APP transl inh: inactive; MT stabilize HCS: inactive

What do the screens show for `O=c1oc2ccccc2c(Nc2ccc3ccccc3c2)c1[N+](=O)[O-]`?
BaF3 parental: inactive; b-catenin transl: inactive; Ba/F3 V617F tox: inactive; IEC-6 cytotox: inactive; APP transl inh: inactive; MT stabilize HCS: 46

Results for O=C1c2ccccc2N2C(=O)c3ccccc3[C@H]2N1c1ccccc1 ?
BaF3 parental: inactive; Ba/F3 V617F tox: inactive; IEC-6 cytotox: inactive; APP transl inh: inactive; MT stabilize HCS: inactive

How did CCOc1ccc(-n2c(-c3ccc(Cl)cc3)c[n+]3c2SCC3)cc1 do in these assays?
BaF3 parental: 74.4; b-catenin transl: inactive; Ba/F3 V617F tox: 70.0; IEC-6 cytotox: inactive; APP transl inh: inactive; MT stabilize HCS: inactive

Results for CN1CC(C(=O)O)Cc2c1ccc1ccccc21 (centres undefined) ?
BaF3 parental: inactive; b-catenin transl: inactive; Ba/F3 V617F tox: inactive; IEC-6 cytotox: inactive

What do the screens show for `Fc1cc(F)cc(NC(=S)N2CCN(c3ncccn3)CC2)c1`?
BaF3 parental: 27; b-catenin transl: inactive; Ba/F3 V617F tox: 36; IEC-6 cytotox: inactive; APP transl inh: inactive; MT stabilize HCS: inactive

What do the screens show for `N#CC(C#N)=C1C=CC=CN1/C(=C\c1ccco1)C(=O)c1ccc(Br)cc1`?
BaF3 parental: inactive; b-catenin transl: inactive; Ba/F3 V617F tox: inactive; IEC-6 cytotox: inactive; APP transl inh: 93; MT stabilize HCS: inactive

What do the screens show for `Cc1c(C(=O)OCC(=O)N2CC(=O)Nc3ccccc32)oc2ccccc12`?
BaF3 parental: inactive; b-catenin transl: inactive; Ba/F3 V617F tox: inactive; IEC-6 cytotox: inactive; APP transl inh: inactive; MT stabilize HCS: inactive

What do the screens show for `Cc1ccccc1CNc1nc(N)n(-c2ccccc2)n1`?
BaF3 parental: 95.9; b-catenin transl: inactive; Ba/F3 V617F tox: inactive; IEC-6 cytotox: inactive; APP transl inh: inactive; MT stabilize HCS: inactive

How did Nc1ccc(O)cc1C(=O)OCC(=O)c1ccc(C2CCCCC2)cc1 do in these assays?
BaF3 parental: 29.5; b-catenin transl: inactive; Ba/F3 V617F tox: 71.3; IEC-6 cytotox: inactive; APP transl inh: 48.9; MT stabilize HCS: inactive

Results for Cc1ccc(S(=O)(=O)CCN2CCC(n3cccc3)CC2)cc1 ?
BaF3 parental: inactive; b-catenin transl: inactive; Ba/F3 V617F tox: inactive; IEC-6 cytotox: inactive

How did CCOc1cc(CN2CCC(n3nccc3NC(=O)C3CC3)CC2)ccc1O do in these assays?
IEC-6 cytotox: inactive

Results for O=C(NC1CCCC1)C1CCN(C(=O)c2cccc(Cl)c2)CC1 ?
IEC-6 cytotox: inactive

How did COc1ccc(/C=N/NC(=O)c2cc(=O)[nH]c3ccccc23)cc1OC do in these assays?
BaF3 parental: 39; b-catenin transl: inactive; Ba/F3 V617F tox: inactive; IEC-6 cytotox: inactive; APP transl inh: inactive; MT stabilize HCS: inactive

Results for O=C(CCCc1nc(-c2ccccc2)no1)NC1CCCCC1 ?
IEC-6 cytotox: inactive

What do the screens show for `COc1ccc(-c2cc(-c3ccccc3)nc(SC(C)C(=O)O)c2C#N)cc1` (centres undefined)?
IEC-6 cytotox: inactive

Results for O=C(Nc1cccc(-c2cscn2)c1)C1CCN(Cc2ccccn2)CC1 ?
IEC-6 cytotox: inactive

Results for N#CCc1ccc(NC(=O)/C=C/c2ccc([N+](=O)[O-])o2)cc1 ?
BaF3 parental: 83; b-catenin transl: inactive; Ba/F3 V617F tox: 94; IEC-6 cytotox: inactive; APP transl inh: 56; MT stabilize HCS: inactive

What do the screens show for `COc1cccc(Oc2ncnc(N)c2[N+](=O)[O-])c1`?
IEC-6 cytotox: inactive

Screening results (PubChem BioAssay)
